The text below walks through data of ChEMBL document CHEMBL2396639, “Peptidomimetic modification improves cell permeation of bivalent farnesyltransferase inhibitors” (Bioorg Med Chem, 2013).

The target of data set [1] is T1, Protein farnesyltransferase (Homo sapiens, UniProt P49354+P49356). Kind of data set: Inhibition of recombinant FTase (unknown origin)-mediated K-Ras4B model peptide KKKKKKSK(Dans)TKCVIM farnesylation by fluorescence plate reader analysis in presence of FPP. The class given is protein-complex assay. In short, it runs like this: (§1)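 Recombinant mammalian FTase (50 nM) with dansylated K-Ras4B peptide (1 μM) and FPP (5 μM). Compound tested at 0–500 μM in 50 mM Tris HCl pH 7.5 at 30 °C. Reagents spotted separately, and buffer addition starts the reaction. Fluorescence (ex 340/em 520 nm) followed for 5 min on a plate reader, n = 3. IC50 converted to Ki by Cheng-Prusoff with peptide Km 0.033 μM.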

Data set [2] has as its target T1, Protein farnesyltransferase. Description: Inhibition of FTase-mediated prenylation in human T24 cells assessed as inhibition of HDJ-2 processing at 10 to 100 uM treated twice on day 1 and day 3 followed by incubation for 4 days by Western blot analysis. The data set is classed as cell-based. The settings on record: T-24. Summed up: (§2)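 T24 cells (MEM) or A549 cells (RPMI 1640), each with 10% bovine serum. Cells treated twice with compound at 10, 30 and 100 μM, or DMSO control, then harvested on day 4 and lysed in Tris pH 7.6/Triton X-100 buffer. Lysate (5 µg) run on 7.5% SDS-PAGE, transferred to PVDF, probed with anti-HDJ-2. Read as band shift from processed to unprocessed HDJ-2, detected by HRP anti-rabbit IgG with ECL.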

For data set [3] the target is unchanged. Kind of data set: Inhibition of FTase-mediated prenylation in human A549 cells assessed as inhibition of HDJ-2 processing at 10 to 100 uM treated twice on day 1 and day 3 followed by incubation for 4 days by Western blot analysis. The data set is classed as cell-based. In short, it runs like this:
as §2
On the technique in general: In western blotting, separated proteins are transferred to a membrane and probed.

The test system of another data set is T-24. Description: Inhibition of GGTase1-mediated prenylation in human T24 cells assessed as inhibition of Rap1A processing at 10 to 100 uM treated twice on day 1 and day 3 followed by incubation for 4 days by Western blot analysis. The class given is cell-based. Summed up: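 T24 cells grown in MEM with 10% bovine serum. Treated twice with compound at 10, 30 and 100 μM, or DMSO control, then harvested on day 4 and lysed. Lysate (5 µg) run on 12.5% SDS-PAGE, transferred to PVDF, probed with anti-Rap1A. Geranylgeranylation read as shift from processed to unprocessed Rap1A band, detected by HRP anti-rabbit IgG with ECL.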

Data set [4] relates to A549. Description: Cellular uptake in human A549 cells at 25 uM after 3 hrs by confocal microscopy. The class given is ADME, cell-based. The following applies: a549, 3 h. In short, it runs like this: (§3)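 A549 cells grown in RPMI 1640 with 10% heat-inactivated FBS at 37 °C, 5% CO2. Seeded on glass dish at 1×10^5 cells/mL, adhered overnight. Fluorescent BODIPY-labelled compound added from DMSO stock at 25 μM (0.1% DMSO final), 3 h at 37 °C. Cells washed four times with PBS, covered with Opti-MEM, imaged by laser scanning confocal microscopy.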

Data set [5] deals with T1, Protein farnesyltransferase. Kind of data set: Inhibition of FTase (unknown origin)-mediated K-Ras4B model peptide KKKKKKSK(Dans)TKCVIM farnesylation by microplate reader analysis. The class given is protein-complex assay. Summed up: as §1
A short description of data set [6]: Drug uptake in human A549 cell nucleus at 25 uM after 3 hrs by confocal microscopy. The settings on record: a549, 3 h. The class given is ADME, cell-based. Summed up: as §3
Data set [7] in a line: Drug uptake in human A549 cell cytosol at 25 uM after 3 hrs by confocal microscopy. The class given is ADME, cell-based. In short, it runs like this:
as §3

The test system of data set [8] is A549. Kind of data set: Drug uptake in human A549 cells assessed as accumulation on plasma membrane at 25 uM after 3 hrs by confocal microscopy. The data set is classed as ADME, cell-based. The settings on record: a549, 3 h. In short, it runs like this: as §3

Calls of active or inactive are those of the source. The rule behind the calls is not given here. Residues, ends and D or L forms follow the SMILES beside them. *: point of attachment. X1 = NCC(CN)CCOc1cc(C(=O)*)cc(OCCC(CN)CN)c1OCCC(CN)CN; Ahx = NCCCCCC(=O)O

As usually defined, the Ki is a dissociation constant, usually derived from enzyme kinetics or from competition with a known ligand. Consider `CSCC[C@H](NC(=O)c1ccc(NC[C@@H](N)CS)cc1)C(=O)O`, for which the Ki in [1] turned out to be 785 nM.
As for `COC(=O)[C@H](CCSC)NC(=O)c1ccc(NC[C@H](CS)NC(=O)CCCCCNC(=O)c2cc(OCCC(CN)CN)c(OCCC(CN)CN)c(OCCC(CN)CN)c2)cc1`, the inhibition entry in [2] and in data set [3] was “Active” throughout. The inhibition result with T-24 is “inactive”.
In the case of `CC1=CC(C)=[N+]2C1=C(CCC(=O)NCCCC[C@H](NC(=O)c1cc(OCCC(CN)CN)c(OCCC(CN)CN)c(OCCC(CN)CN)c1)C(=O)O)c1c(C)cc(C)n1[B-]2(F)F`, in the data set with A549 [4], the Drug uptake entry is on record as “Active”.
As to `CC[C@H](C)[C@H](NC(=O)[C@@H](NC(=O)[C@@H](N)CS)C(C)C)C(=O)N[C@@H](CCSC)C(=O)O`, in data set [5], the Ki came to 1100 nM.
As for `COC(=O)[C@H](CCSC)NC(=O)c1ccc(NC[C@H](CS)NC(=O)CCNC(=O)[C@H](CCCCNC(=O)CCC2=C3C(C)=CC(C)=[N+]3[B-](F)(F)n3c(C)cc(C)c32)NC(=O)c2cc(OCCC(CN)CN)c(OCCC(CN)CN)c(OCCC(CN)CN)c2)cc1`, the Drug uptake result in data set [6] is “Not Active”; in data set [7], “Active”.
`CC[C@H](C)[C@H](NC(=O)[C@@H](NC(=O)[C@H](CS)NC(=O)CCNC(=O)[C@H](CCCCNC(=O)CCC1=C2C(C)=CC(C)=[N+]2[B-](F)(F)n2c(C)cc(C)c21)NC(=O)c1cc(OCCC(CN)CN)c(OCCC(CN)CN)c(OCCC(CN)CN)c1)C(C)C)C(=O)N[C@@H](CCSC)C(=O)O`: the Drug uptake result in the data set on A549 [8] was “Not Active”.
As to `CC[C@H](C)[C@H](NC(=O)[C@@H](NC(=O)[C@H](CS)NC(=O)CCCCCNC(=O)c1cc(OCCC(CN)CN)c(OCCC(CN)CN)c(OCCC(CN)CN)c1)C(C)C)C(=O)N[C@@H](CCSC)C(=O)O` ({X1-Ahx}-CVIM-OH), the values for the Ki in data set [5] and in data set [1] were 5 nM and 15 nM, respectively. For the same compound, in [3], the inhibition entry was “inactive”.
As to `CSCC[C@H](NC(=O)c1ccc(NC[C@H](CS)NC(=O)CCCCCNC(=O)c2cc(OCCC(CN)CN)c(OCCC(CN)CN)c(OCCC(CN)CN)c2)cc1)C(=O)O`, the Ki in [1] came to 837 nM.
